# What was measured:
# [1] = format: in vivo, rat; details: 4 h after oral DFP-11207 53.4 mg/kg
# Procedure, shortened: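 AZ521 xenograft-bearing nude rats received 53.4 mg/kg (75 μmol/kg) test compound orally and were killed at 1, 2, 4, 8 and 12 h. Serum, small intestine and tumour were taken. Tissues were homogenised in 10 mM potassium phosphate-buffered saline (pH 7.2) and spun at 9,000× g for 30 min. Supernatants were extracted with 4 volumes of ethyl acetate, dried at 40°C, redissolved, and assayed for CTA and 5-FU by HPLC.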
# [2] = molecular target: T1, orotate phosphoribosyltransferase (OPRT) (Homo sapiens, UniProt P11172); details: cited from earlier work
# T1 sequence (P11172 1-480): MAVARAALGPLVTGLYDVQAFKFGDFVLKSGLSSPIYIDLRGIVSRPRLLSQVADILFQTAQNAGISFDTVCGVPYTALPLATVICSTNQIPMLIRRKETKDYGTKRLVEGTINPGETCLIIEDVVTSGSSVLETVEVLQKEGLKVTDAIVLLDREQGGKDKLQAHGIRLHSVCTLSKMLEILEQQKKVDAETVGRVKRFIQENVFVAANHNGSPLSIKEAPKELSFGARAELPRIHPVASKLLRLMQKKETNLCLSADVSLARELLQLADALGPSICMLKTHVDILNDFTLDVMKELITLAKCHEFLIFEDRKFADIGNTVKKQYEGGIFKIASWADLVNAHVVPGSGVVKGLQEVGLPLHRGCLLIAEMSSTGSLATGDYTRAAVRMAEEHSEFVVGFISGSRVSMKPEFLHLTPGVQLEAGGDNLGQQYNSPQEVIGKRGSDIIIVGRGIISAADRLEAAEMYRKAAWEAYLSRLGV
# [3] = test system: CoLo320DM cells; format: cell-based, human; details: 1-100 µM, 1 µM [6-3H] 5-FU, 37°C, 45 min
# Procedure, shortened: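 CoLo320DM cells in RPMI-1640 were incubated at 37°C for 45 min with 1 μM [6-3H]5-FU (37 kBq), alone or with 1–100 μM test compound or CTA. Acid was added and the mixture centrifuged. The neutralised acid-soluble fraction was run on silica TLC and the FUMP spot counted. RNA-incorporated label in the precipitate was extracted by the Schneider method. Results are means of duplicate assays.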
# [4] = format: in vitro ADME; details: rat serum, liver and small intestine homogenates
# Procedure, shortened: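 Test compound (1 mM) was incubated at 37°C with rat serum or 20% (w/v) liver or small-intestine homogenates for 10, 20, 30 and 60 min. Reactions were stopped with 10% TCA and spun at 3,000× g for 10 min. Supernatants were neutralised with 2 M KOH, and EM-FU, CDHP, CTA and 5-FU were measured by HPLC. Results are means of duplicate assays.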
# [5] = Conversion of EM-FU to 5-FU by dog liver microsomes; format: in vitro ADME; details: 1 mM, 60 min
# Procedure, shortened: (§1)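 EM-FU (1 mM) was incubated for 60 min with liver microsomes (0.85 mg protein) from each species, with tegafur as positive control. 5-FU formed was quantified by HPLC. Assays were run in triplicate and reported as mean ± SD.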
# [6] = Conversion of EM-FU to 5-FU by monkey liver microsomes; format: in vitro ADME; details: 1 mM, 60 min
# Procedure, shortened: as §1
# [7] = Conversion of EM-FU to 5-FU by rat liver microsomes; format: in vitro ADME; details: 1 mM, 60 min
# Procedure, shortened: as §1
# [8] = Conversion of EM-FU to 5-FU by human liver microsomes; format: in vitro ADME; details: 1 mM, 60 min
# Procedure, shortened: as §1
# [9] = test system: CYP1A2, CYP2A6, CYP2E1, CYP3A4; format: in vitro ADME; details: 100 µM inhibitor; EM-FU 1 mM; human liver microsomes
compound,measurement,setting,value
"O=c1[nH]cc(F)c(=O)[nH]1 [5-FU, 5-Fluorouracil]",5-FU level in small intestine compared with CTA,[1],almost equal level
same,5-FU levels in blood and tumor compared with CTA,[1],much higher than CTA
"O=C(O)c1cc(O)nc(O)c1 [CTA, citrazinic acid]",Inhibition of OPRT activity (5-FU phosphorylation) in cell-free tumor extract,[2],strongly inhibit
same,Inhibition of incorporation of 5-FU into RNA,[3],did not inhibit
same,Inhibition of intracellular phosphorylation of 5-FU,[3],did not inhibit
"CCOCn1cc(F)c(=O)[nH]c1=O [EM-FU, 1-ethoxymethyl-5-fluorouracil]",Production of 5-FU from EM-FU by this enzymatic reaction,[4],not produced
same,Conversion rate of EM-FU to 5-FU,[5],lowest conversion rate
same,Conversion rate of EM-FU to 5-FU,[6],30 to 60 pmol/min/mg
same,Conversion rate of EM-FU to 5-FU,[7],30 to 60 pmol/min/mg
same,Conversion rate of EM-FU to 5-FU,[8],30 to 60 pmol/min/mg
O=c1ccc2ccccc2o1 [coumarin],Inhibition of the conversion of EM-FU to 5-FU,[9],strongly inhibited
O=[N+]([O-])c1ccc(O)cc1 [p-nitrophenol],Inhibition of the conversion of EM-FU to 5-FU,[9],strongly inhibited
O=c1cc(-c2ccccc2)oc2c1ccc1ccccc12 [α-naphthoflavone],Inhibition of the conversion of EM-FU to 5-FU,[9],strongly inhibited
toleandomycin,Inhibition of the conversion of EM-FU to 5-FU,[9],strongly inhibited
